According to ChEMBL document CHEMBL4350961, “Discovery of Pyrrolo[3,2- d]pyrimidin-4-one Derivatives as a New Class of Potent and Cell-Active Inhibitors of P300/CBP-Associated Factor Bromodomain” (J Med Chem, 2019):
Active and inactive are the calls of the source.

Key:
[1] = biological target: Myosin light chain kinase 2, skeletal/cardiac muscle (Homo sapiens) (UniProt Q9H1R3); assay: Inhibition of recombinant full-length human MYLK2 at 10 uM using KKLNRTLSFAEPG as substrate measured after 40 mins in presence of [gamma33P]ATP by scintillation counting method
Sequence of Myosin light chain kinase 2, skeletal/cardiac muscle (Homo sapiens) (Q9H1R3 whole entry): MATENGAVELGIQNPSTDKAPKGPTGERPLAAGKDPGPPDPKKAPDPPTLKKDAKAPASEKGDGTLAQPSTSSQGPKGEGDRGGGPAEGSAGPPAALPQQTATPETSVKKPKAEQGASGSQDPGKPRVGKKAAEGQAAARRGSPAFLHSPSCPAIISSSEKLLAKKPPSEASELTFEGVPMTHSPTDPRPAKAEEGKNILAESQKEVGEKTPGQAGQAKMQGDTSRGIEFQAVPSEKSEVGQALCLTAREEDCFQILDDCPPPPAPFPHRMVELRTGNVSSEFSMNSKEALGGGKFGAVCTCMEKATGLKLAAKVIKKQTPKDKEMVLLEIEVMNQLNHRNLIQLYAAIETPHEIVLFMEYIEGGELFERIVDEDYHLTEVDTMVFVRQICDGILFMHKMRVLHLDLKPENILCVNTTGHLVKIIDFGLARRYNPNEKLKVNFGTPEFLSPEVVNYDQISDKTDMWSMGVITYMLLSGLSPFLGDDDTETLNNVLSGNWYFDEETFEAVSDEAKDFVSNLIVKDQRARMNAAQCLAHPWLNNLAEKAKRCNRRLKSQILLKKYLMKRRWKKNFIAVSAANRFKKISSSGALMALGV

MEF [2] = assay: Effect on Erv3 gene expression in MEF cells at 2.5 uM measured after 48 hrs by RNA-sequencing analysis relative to control; format: functional, Mus musculus
Outline: (§1)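 Mouse embryonic fibroblasts treated 48 h; negative-control enantiomer at 2.5 µM, DMSO as blank. Total RNA extracted with TRIzol, checked by NanoDrop, then RNA-seq with n = 3 per set. Genes called changed at >1.5-fold with p < 0.05 against blank.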

[3] = biological target: Calcium/calmodulin-dependent protein kinase type 1B (Homo sapiens) (UniProt Q6P2M8); assay: Inhibition of recombinant full-length human CaMK1beta at 10 uM using calmodulin as substrate measured after 40 mins in presence of [gamma33P]ATP by scintillation counting method
Sequence of Calcium/calmodulin-dependent protein kinase type 1B (Homo sapiens) (Q6P2M8 whole entry): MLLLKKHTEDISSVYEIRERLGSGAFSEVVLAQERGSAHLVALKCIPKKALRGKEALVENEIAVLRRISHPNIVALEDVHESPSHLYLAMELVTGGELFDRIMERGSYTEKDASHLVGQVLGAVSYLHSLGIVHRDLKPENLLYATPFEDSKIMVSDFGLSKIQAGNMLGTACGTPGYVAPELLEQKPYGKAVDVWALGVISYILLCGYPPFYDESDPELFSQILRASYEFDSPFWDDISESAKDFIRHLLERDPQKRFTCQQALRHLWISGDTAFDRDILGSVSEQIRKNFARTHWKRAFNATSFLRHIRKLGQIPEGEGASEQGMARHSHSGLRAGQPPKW

[4] = system: PI3-kinase p110-alpha/p85-alpha (Homo sapiens), P27986+P42336 [E542K]; assay: Inhibition of recombinant full-length human PI3K p110alpha/p85alpha E542K mutant at 10 uM using phosphatidylinositol-4, 5-bisphosphate as substrate measured after 40 mins by fluorescence assay; format: protein-complex assay
MEF [5] = assay: Effect on Guca1a gene expression in MEF cells at 2.5 uM measured after 48 hrs by RNA-sequencing analysis relative to control; format: functional, Mus musculus; outline: as §1
MEF [6] = assay: Effect on Dmrta2 gene expression in MEF cells at 2.5 uM measured after 48 hrs by RNA-sequencing analysis relative to control; format: functional, Mus musculus; outline: as §1
[7] = biological target: Tau-tubulin kinase 1 (Homo sapiens) (UniProt Q5TCY1); assay: Inhibition of human TTBK1 (1 to 479 residues) using Casein as substrate measured after 40 mins in presence of [gamma33P]ATP by scintillation counting method
MEF [8] = assay: Effect on Snhg11 gene expression in MEF cells at 2.5 uM measured after 48 hrs by RNA-sequencing analysis relative to control; format: functional, Mus musculus; outline: as §1
MEF [9] = assay: Effect on Gabra3 gene expression in MEF cells at 2.5 uM measured after 48 hrs by RNA-sequencing analysis relative to control; format: functional, Mus musculus; outline: as §1
[10] = biological target: Bromodomain-containing protein 4 (Homo sapiens) (UniProt O60885); assay: Binding affinity to human partial length BRD4 bromodomain 2 long isoform (K333 to E460 residues) expressed in bacterial expression system at 1 uM by BROMOscan assay
Outline: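 BROMOscan bromodomain cross-screen run by an outside service, compound at 1 µM against 32 recombinant bromodomains. Binding given as percent of control.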

MEF [11] = assay: Effect on Nr4a3 gene expression in MEF cells at 2.5 uM measured after 48 hrs by RNA-sequencing analysis relative to control; format: functional, Mus musculus; outline: as §1
MEF [12] = assay: Effect on Cttnbp2 gene expression in MEF cells at 2.5 uM measured after 48 hrs by RNA-sequencing analysis relative to control; format: functional, Mus musculus; outline: as §1
MEF [13] = assay: Effect on LL6 gene expression in MEF cells at 2.5 uM measured after 48 hrs by RNA-sequencing analysis relative to control; format: functional, Mus musculus; outline: as §1
[14] = biological target: Insulin-like growth factor 1 receptor (Homo sapiens) (UniProt P08069); assay: Inhibition of recombinant human activated IGF1R (959 to end residues) at 10 uM using KKKSPGEYVNIEFG as substrate measured after 40 mins in presence of [gamma33P]ATP by scintillation counting method
Sequence of Insulin-like growth factor 1 receptor (Homo sapiens) (P08069 31-736 limits assumed): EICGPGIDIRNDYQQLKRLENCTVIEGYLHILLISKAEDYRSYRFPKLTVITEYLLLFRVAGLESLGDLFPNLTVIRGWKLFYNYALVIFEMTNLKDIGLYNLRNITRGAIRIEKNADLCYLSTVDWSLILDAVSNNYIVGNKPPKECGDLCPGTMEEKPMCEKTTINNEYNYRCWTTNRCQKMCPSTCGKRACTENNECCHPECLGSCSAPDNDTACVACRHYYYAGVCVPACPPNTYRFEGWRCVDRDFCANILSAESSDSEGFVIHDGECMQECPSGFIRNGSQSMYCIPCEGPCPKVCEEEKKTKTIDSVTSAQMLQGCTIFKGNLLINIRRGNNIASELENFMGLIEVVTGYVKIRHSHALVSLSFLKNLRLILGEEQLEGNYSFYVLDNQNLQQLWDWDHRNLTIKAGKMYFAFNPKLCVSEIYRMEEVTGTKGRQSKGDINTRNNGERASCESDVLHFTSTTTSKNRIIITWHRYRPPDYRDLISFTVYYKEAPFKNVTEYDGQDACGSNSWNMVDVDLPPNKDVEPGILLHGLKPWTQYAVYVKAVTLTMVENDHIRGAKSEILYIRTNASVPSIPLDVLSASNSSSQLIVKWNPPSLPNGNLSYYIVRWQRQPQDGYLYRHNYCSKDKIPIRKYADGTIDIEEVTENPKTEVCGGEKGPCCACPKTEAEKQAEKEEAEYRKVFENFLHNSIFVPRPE
Sequence of Insulin-like growth factor 1 receptor (Homo sapiens) (P08069 741-1367 limits assumed): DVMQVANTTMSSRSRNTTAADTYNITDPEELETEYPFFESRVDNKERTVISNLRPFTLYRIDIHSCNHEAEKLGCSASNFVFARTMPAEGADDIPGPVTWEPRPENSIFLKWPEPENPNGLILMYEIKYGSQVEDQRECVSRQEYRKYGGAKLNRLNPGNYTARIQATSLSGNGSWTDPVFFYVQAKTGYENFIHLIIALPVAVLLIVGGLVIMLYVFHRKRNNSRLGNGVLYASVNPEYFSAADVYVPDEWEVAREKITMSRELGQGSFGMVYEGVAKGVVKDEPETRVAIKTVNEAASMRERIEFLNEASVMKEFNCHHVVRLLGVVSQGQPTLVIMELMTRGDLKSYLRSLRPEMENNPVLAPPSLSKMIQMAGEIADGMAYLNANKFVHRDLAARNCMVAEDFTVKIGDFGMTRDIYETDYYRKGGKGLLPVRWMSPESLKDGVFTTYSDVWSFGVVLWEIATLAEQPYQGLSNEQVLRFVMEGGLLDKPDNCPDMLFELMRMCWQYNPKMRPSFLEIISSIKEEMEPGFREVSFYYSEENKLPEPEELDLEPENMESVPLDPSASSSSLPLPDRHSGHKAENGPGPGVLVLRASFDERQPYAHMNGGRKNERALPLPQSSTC

[15] = biological target: Calcium/calmodulin-dependent protein kinase type II subunit beta (Homo sapiens) (UniProt Q13554); assay: Inhibition of recombinant full-length human CaMK2beta (1 to 315 residues) at 10 uM using calmodulin as substrate measured after 40 mins in presence of [gamma33P]ATP by scintillation counting method
Sequence of Calcium/calmodulin-dependent protein kinase type II subunit beta (Homo sapiens) (Q13554 whole entry, the tested form may be a part): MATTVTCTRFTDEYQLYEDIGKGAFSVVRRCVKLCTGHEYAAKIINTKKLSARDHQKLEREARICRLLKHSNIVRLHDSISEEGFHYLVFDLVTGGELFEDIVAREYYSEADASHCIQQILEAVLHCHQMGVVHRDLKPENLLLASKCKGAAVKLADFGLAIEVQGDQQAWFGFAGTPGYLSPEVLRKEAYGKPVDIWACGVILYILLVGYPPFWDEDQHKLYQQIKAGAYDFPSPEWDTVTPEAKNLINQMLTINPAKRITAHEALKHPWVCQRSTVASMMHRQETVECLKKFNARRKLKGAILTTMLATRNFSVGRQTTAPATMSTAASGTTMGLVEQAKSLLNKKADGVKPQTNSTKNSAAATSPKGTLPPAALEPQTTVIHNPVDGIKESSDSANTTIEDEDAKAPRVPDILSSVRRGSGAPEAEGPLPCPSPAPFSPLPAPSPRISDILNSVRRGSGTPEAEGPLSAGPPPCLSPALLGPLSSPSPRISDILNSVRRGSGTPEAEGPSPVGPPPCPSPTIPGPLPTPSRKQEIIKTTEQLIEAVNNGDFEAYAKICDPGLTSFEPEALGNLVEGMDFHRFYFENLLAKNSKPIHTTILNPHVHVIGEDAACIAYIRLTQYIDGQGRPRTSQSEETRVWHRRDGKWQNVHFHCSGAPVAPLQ

[16] = system: Proto-oncogene tyrosine-protein kinase Src (Homo sapiens), P12931 [T341M]; assay: Inhibition of recombinant full-length human Src T341M mutant at 10 uM using GGEEEEYFELVKKKK as substrate measured after 40 mins in presence of [gamma33P]ATP by scintillation counting method
Sequence of Proto-oncogene tyrosine-protein kinase Src (Homo sapiens), P12931 [T341M] (P12931 whole entry T341M, looked up): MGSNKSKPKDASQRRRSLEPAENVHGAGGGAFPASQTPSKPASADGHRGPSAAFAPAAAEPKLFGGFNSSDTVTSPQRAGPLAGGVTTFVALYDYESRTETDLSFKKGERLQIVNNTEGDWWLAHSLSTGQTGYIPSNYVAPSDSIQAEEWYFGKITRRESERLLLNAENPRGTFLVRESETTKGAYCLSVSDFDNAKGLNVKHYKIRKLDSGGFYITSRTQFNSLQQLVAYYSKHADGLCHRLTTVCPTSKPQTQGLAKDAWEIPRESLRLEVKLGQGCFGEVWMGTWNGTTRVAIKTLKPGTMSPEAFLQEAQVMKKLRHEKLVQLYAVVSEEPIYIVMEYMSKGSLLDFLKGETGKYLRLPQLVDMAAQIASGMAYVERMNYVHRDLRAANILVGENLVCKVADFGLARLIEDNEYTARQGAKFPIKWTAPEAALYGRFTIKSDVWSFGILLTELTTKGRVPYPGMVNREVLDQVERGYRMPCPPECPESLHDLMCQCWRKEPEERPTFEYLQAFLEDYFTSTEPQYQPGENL

MEF [17] = assay: Effect on Aatk gene expression in MEF cells at 2.5 uM measured after 48 hrs by RNA-sequencing analysis relative to control; format: functional, Mus musculus; outline: as §1
MEF [18] = assay: Effect on Plekhg4 gene expression in MEF cells at 2.5 uM measured after 48 hrs by RNA-sequencing analysis relative to control; format: functional, Mus musculus; outline: as §1
MEF [19] = assay: Effect on plekhb1 gene expression in MEF cells at 2.5 uM measured after 48 hrs by RNA-sequencing analysis relative to control; format: functional, Mus musculus
Outline: (§2)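 MEF cells treated for 48 h with test compound, with (S,S) enantiomer at 2.5 µM as negative control and DMSO as blank; total RNA (TRIzol, n = 3 per set) analysed by RNA-seq; genes counted as changed at >1.5-fold, p < 0.05, relative to blank control.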

[20] = biological target: Testis-specific serine/threonine-protein kinase 2 (Homo sapiens) (UniProt Q96PF2); assay: Inhibition of recombinant full-length human TSSK2 at 10 uM using KKKVSRSGLYRSPSMPENLNRPR as substrate measured after 40 mins in presence of [gamma33P]ATP by scintillation counting method
[21] = biological target: Mitogen-activated protein kinase kinase kinase 7 (Homo sapiens) (UniProt O43318); assay: Inhibition of human TAK1 (1 to 303 residues) using casein as substrate measured after 40 mins in presence of [gamma33P]ATP by scintillation counting method
Sequence of Mitogen-activated protein kinase kinase kinase 7 (Homo sapiens) (O43318 whole entry, the tested form may be a part): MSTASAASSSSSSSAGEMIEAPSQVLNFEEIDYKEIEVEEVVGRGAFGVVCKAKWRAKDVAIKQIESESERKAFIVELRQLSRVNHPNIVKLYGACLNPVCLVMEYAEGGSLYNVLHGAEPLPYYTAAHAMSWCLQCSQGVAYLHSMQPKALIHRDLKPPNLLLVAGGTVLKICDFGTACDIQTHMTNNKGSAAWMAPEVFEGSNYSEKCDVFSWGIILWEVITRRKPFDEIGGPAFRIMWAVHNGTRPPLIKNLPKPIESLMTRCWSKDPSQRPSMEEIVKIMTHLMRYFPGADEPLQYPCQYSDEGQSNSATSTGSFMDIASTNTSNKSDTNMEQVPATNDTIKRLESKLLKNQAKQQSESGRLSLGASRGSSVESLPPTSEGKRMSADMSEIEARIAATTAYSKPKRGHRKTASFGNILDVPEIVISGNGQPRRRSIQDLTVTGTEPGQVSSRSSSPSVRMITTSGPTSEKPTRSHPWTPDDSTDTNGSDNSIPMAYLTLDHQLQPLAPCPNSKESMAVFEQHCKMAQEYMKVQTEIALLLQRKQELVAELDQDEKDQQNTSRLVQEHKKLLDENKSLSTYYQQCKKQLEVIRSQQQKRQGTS

MEF [22] = assay: Effect on Gm36718 gene expression in MEF cells at 2.5 uM measured after 48 hrs by RNA-sequencing analysis relative to control; format: functional, Mus musculus; outline: as §1
MEF [23] = assay: Effect on Prrg3 gene expression in MEF cells at 2.5 uM measured after 48 hrs by RNA-sequencing analysis relative to control; format: functional, Mus musculus; outline: as §1
[24] = system: Fibroblast growth factor receptor 2 (Homo sapiens), P21802 [N549H]; assay: Inhibition of recombinant human FGFR2 N549H mutant (456 to 770 residues) at 10 uM using GGEEEEYFELVKKKK as substrate measured after 40 mins in presence of [gamma33P]ATP by scintillation counting method
Sequence of Fibroblast growth factor receptor 2 (Homo sapiens), P21802 [N549H] (P21802 whole entry N549H, the tested form may be a part): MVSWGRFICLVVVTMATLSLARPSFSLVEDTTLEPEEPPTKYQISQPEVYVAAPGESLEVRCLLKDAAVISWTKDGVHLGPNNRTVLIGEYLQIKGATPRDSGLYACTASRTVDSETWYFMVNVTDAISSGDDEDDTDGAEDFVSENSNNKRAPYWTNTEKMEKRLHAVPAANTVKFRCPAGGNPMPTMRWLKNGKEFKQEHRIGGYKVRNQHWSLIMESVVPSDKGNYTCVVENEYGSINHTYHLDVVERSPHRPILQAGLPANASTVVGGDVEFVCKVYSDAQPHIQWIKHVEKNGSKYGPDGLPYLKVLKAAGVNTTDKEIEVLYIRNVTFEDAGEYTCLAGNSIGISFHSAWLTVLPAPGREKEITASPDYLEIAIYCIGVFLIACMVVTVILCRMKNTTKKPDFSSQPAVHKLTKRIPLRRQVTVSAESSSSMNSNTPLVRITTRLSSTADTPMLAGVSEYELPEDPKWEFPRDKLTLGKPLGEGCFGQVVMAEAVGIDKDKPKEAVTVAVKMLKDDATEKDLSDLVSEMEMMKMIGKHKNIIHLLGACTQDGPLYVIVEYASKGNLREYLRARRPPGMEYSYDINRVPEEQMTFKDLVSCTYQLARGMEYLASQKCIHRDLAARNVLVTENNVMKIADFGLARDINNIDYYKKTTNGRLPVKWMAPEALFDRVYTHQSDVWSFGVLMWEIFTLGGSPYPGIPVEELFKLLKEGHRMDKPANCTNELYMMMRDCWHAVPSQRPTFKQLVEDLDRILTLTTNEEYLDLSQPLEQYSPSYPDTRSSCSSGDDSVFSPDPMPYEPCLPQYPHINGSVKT

MEF [25] = assay: Effect on Gucy1a3 gene expression in MEF cells at 2.5 uM measured after 48 hrs by RNA-sequencing analysis relative to control; format: functional, Mus musculus; outline: as §1
[26] = system: PI3-kinase p110-alpha/p85-alpha (Homo sapiens), P27986+P42336 [H1047R]; assay: Inhibition of recombinant full-length human PI3K p110alpha/p85alpha H1047R mutant at 10 uM using phosphatidylinositol-4, 5-bisphosphate as substrate measured after 40 mins by fluorescence assay; format: protein-complex assay
Mus musculus = species on record: Mus musculus; assay: Inhibition of recombinant full-length mouse PI3K p110alpha/p85alpha at 10 uM using phosphatidylinositol-4, 5-bisphosphate as substrate measured after 40 mins by HTRF assay
MEF [27] = assay: Effect on Zfyve28 gene expression in MEF cells at 2.5 uM measured after 48 hrs by RNA-sequencing analysis relative to control; format: functional, Mus musculus; outline: as §2
MEF [28] = assay: Effect on Ooep gene expression in MEF cells at 2.5 uM measured after 48 hrs by RNA-sequencing analysis relative to control; format: functional, Mus musculus; outline: as §1

CN1C[C@H](Nc2nc3cc[nH]c3c(=O)n2C)C[C@H](c2ccc3c(c2)OCCO3)C1
inactive: inhibition [1] | inhibition [3] | inhibition [4] | inhibition [7] | Activity [10] | inhibition [14] | inhibition [15] | inhibition [16] | inhibition [20] | inhibition [21] | inhibition [24] | inhibition [26] | inhibition (Mus musculus)
>1.5: fold change (FC) (MEF [2]) | fold change (FC) (MEF [5]) | fold change (FC) (MEF [6]) | fold change (FC) (MEF [8]) | fold change (FC) (MEF [9]) | fold change (FC) (MEF [11]) | fold change (FC) (MEF [12]) | fold change (FC) (MEF [13]) | fold change (FC) (MEF [17]) | fold change (FC) (MEF [18]) | fold change (FC) (MEF [19]) | fold change (FC) (MEF [22]) | fold change (FC) (MEF [23]) | fold change (FC) (MEF [25]) | fold change (FC) (MEF [27]) | fold change (FC) (MEF [28])

CN1C[C@@H](Nc2nc3cc[nH]c3c(=O)n2C)C[C@@H](c2ccc3c(c2)OCCO3)C1
>1.5: fold change (FC) (MEF [2]) | fold change (FC) (MEF [5]) | fold change (FC) (MEF [6]) | fold change (FC) (MEF [8]) | fold change (FC) (MEF [9]) | fold change (FC) (MEF [11]) | fold change (FC) (MEF [12]) | fold change (FC) (MEF [13]) | fold change (FC) (MEF [17]) | fold change (FC) (MEF [18]) | fold change (FC) (MEF [19]) | fold change (FC) (MEF [22]) | fold change (FC) (MEF [23]) | fold change (FC) (MEF [25]) | fold change (FC) (MEF [27]) | fold change (FC) (MEF [28])
